MrgX1 antagonist: antagonists of human MrgX1 receptor; Q96LB2; MRGX1-HEK293 calcium flux, Fluo-4, BAM8-22 antagonism; hits give low values; B-score at 10 µM; actives 1.3% (n = 310,000); AID 588676;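 active means calcium-response B-score plate-corrected more than 3 library SD below zero, starting fluorescence within 5 deviations, no agonist response on first addition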;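 further: peak minus trough fluorescence over baseline after final BAM8-22 challenge near maximal dose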
Target sequence (Q96LB2 whole entry, looked up): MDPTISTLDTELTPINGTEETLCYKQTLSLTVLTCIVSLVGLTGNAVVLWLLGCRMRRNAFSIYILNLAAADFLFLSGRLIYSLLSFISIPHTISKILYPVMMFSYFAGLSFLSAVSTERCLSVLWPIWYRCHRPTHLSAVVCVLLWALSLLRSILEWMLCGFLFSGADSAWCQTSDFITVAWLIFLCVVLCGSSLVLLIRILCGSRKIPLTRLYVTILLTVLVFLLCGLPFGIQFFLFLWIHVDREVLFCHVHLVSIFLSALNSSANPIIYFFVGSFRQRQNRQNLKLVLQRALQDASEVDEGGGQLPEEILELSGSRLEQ
MrgX1 allo act: allosterically activates human MrgX1 receptor signaling; actives 0.63% (n = 310,000); MrgX1-HEK293, Fluo-4 calcium flux, FDSS; hits give high values; B-score at 10 µM;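 active means plate-corrected calcium response at least 3 library SD above typical, normal starting fluorescence, not activating the receptor alone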;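 further: compound read alongside a low EC10 to EC30 dose of BAM8-22 agonist; peak minus trough fluorescence over baseline measured at the second addition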
MrgX1 ag: agonists of human MrgX1 receptor. Q96LB2. MrgX1-HEK293 cells, Fluo-4 calcium fluorescence, agonist mode; hits give high values. B-score at 10 µM. actives 0.44% (n = 310,000). AID 588627;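 active means calcium response B-score plate-corrected fluorescence ratio at least 3 library SD, with starting fluorescence B-score inside 5 SD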
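Assay system: MrgX1-expressing HEK293 cells / Amount: fifteen thousand cells per well / Doses: test compound in the initial addition of three / Timing: cells plated overnight, dye loaded 0.5 h 37 °C, 0.5 h room temperature / Technique: kinetic calcium dye fluorescence, Fluo-4 NW / Control set: positive and negative controls per plate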
RGS4 inh: human RGS4 inhibition. P49798. HEK293 M3R/RGS4 inducible, Fluo-4 calcium flux; hits give high values; triggered by carbachol at its EC20. B-score at 10 µM. actives 0.45% (n = 310,000). AID 463165;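 active means B-score, a plate-corrected calcium signal, over three deviations above library mean, with baseline fluorescence within five deviations of library mean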;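 further: RGS4 expression induced by doxycycline in cells with stable M3 receptor; B-score is computed from the integrated fluorescence ratio over baseline after carbachol; higher B-score means a larger calcium signal and so more RGS4 inhibition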
Target sequence (P49798 whole entry, looked up): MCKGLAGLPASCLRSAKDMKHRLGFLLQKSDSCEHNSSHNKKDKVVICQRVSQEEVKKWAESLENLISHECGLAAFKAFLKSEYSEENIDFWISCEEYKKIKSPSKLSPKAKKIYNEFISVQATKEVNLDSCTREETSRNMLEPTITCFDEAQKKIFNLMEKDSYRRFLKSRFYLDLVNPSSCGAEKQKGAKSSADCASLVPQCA
RGS4 pot: potentiators or activators of RGS4. B-score at 10 µM. AID 463111. actives 0.92% (n = 310,000). HEK293 M3R/inducible RGS4, carbachol calcium flux Fluo4; hits give low values;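 active means B-score of the integrated calcium signal more than 4 SD below the library mean, with starting fluorescence not abnormally high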;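 further: negative B-score means reduced calcium response which marks RGS4 activation or potentiation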
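Test system: HEK293 cells with stable M3R and inducible RGS4; also added: carbachol at ECmax as muscarinic agonist stimulus; schedule: dye loading 30 min 37 °C, buffer rest 30 min RT; technique: kinetic calcium fluorescence imaging with Fluo4-AM dye, 2 µM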
Each line names hits and unclear results; the compound was inactive in the other large screens. Only some compounds are listed: those with a hit (about 3.5% of all), similar ones and a draw of the others.

CC1(C)C[C@H]2C=C(C=O)[C@]3(C=O)C[C@]3(C)[C@H]2C1	MrgX1 ag 32
C#C[C@]1(O)CC[C@H]2[C@@H]3CCC4=Cc5nc6nc7ccccc7n6cc5C[C@]4(C)[C@H]3CC[C@@]21C	none (no result: RGS4 inh, RGS4 pot)
Cc1ccc(/C=C2/C(=O)NC(=O)N(Cc3ccc(F)cc3)C2=O)o1	RGS4 inh 11
O=C1/C(=C\c2cc3c(cc2Cl)OCO3)N2CCC1CC2	none
CCOP(=O)(C#Cc1ccccc1)C(O)c1ccc(Br)cc1 (stereo unspecified)	MrgX1 allo act 17
CC(C)(C)C(=O)OC[N+](C)(C)CCOC(=O)C(O)(c1ccccc1)C1CCCC1 (stereo unspecified)	RGS4 pot -7.5
COc1ccc(-n2c(/C=C/c3cccc(F)c3)nc3ccccc3c2=O)c(OC)c1	none
CCOC(C(=O)OCCC[N+](C)(CC)CC)(c1ccccc1)c1ccccc1	RGS4 pot -8.7
NC(Cc1ccccc1)Cc1ccccc1	none
O=C1NC(=O)N(Cc2ccccc2Cl)C(=O)/C1=C/c1cccs1	none
FC(F)(F)c1ccc2c(c1)N(CCCN1CCN(CCCl)CC1)c1ccccc1S2	RGS4 pot -8.9
CCCOC(=O)c1ccc(-[n+]2c(-c3ccccc3)cc(-c3ccccc3)cc2-c2ccccc2)cc1	MrgX1 ag 34, RGS4 pot -7.2
C[N+]1(C)C2CCC1CC(OC(=O)C(CO)c1ccccc1)C2 (stereo unspecified)	RGS4 pot -8.6
C[N+]1(CCC(C(N)=O)(c2ccccc2)c2ccccc2)CCCCC1	RGS4 pot -7
CCCCCCOc1ccc(CN2CCN(CCO)CC2)cc1	RGS4 pot -7.3
CCC(CO)(C(=O)OC1C[N+]2(C)CCC1CC2)c1ccccc1 (stereo unspecified)	RGS4 pot -8.9
CCCCCSc1cc(O)c(C(CNC)C(C)C)cc1OC (stereo unspecified)	none
CC[N+](C)(CC)CCCOC(=O)C(O)(c1ccccc1)C1CCCCC1 (stereo unspecified)	RGS4 pot -7.1
CC1CCCC(C)N1/N=C/c1c[nH]c2ccc(Br)cc12 (stereo unspecified)	MrgX1 allo act 12
Cc1cc(/C=C2/C(=O)NC(=O)N(Cc3ccco3)C2=O)c(C)n1-c1ccccc1O	MrgX1 allo act 9.6
COc1ccc(NC2=NC(C)(C)CS2)cc1	none
CCCCn1c(=O)c(C(=O)Nc2ccsc2C(=O)OC)c(O)c2ccccc21	none
O=C(NCc1ccccc1)c1cccn(Cc2cccc(Cl)c2)c1=O	none
Cc1cc(O)c2c3c(c(=O)oc2c1)CCC(C)C3 (stereo unspecified)	none
C/C=C(\C)C(=O)OC1C(C)=C2C(C1OC(=O)CCCCC)C(C)(OC(C)=O)CC(OC(=O)CCC)C1(O)C2OC(=O)C1(C)O (stereo unspecified)	MrgX1 ag 49, RGS4 pot -8.9
Cc1cc(C=C2C(=O)NC(=S)NC2=O)c(C)n1C1CCCC1	none
Cc1cc(OC(=O)c2cccs2)c2c3c(c(=O)oc2c1)CCCC3	RGS4 pot -7.3
CC(C)(C)N1Cc2ccccc2C1=N	none
O=C1Nc2ccccc2/C1=C/c1cnc[nH]1	MrgX1 antagonist -6.7
COc1cc2c(cc1O)C[C@H]1c3c(cc(O)c(OC)c3-2)CCN1C	none (no result: RGS4 inh, RGS4 pot)
Cc1cc(O)c2c(c1)OC(C)(C)C1=C2CC(C)CC1 (stereo unspecified)	none
NC(=O)Cn1cc(C(=O)c2ccccc2)c2ccccc21	none
C/C=C1/C[C@@H](C)[C@](O)(CO)C(=O)OCC2=CCN3CC[C@@H](OC1=O)[C@@H]23	none (no result: RGS4 inh, RGS4 pot)
COc1ccc(-[n+]2c(-c3ccccc3)cc(-c3ccc(C)cc3)cc2-c2ccccc2)cc1	MrgX1 antagonist -6.7, MrgX1 allo act 14, RGS4 pot -7.5
O=c1[nH]c(=O)n(CC2CCCO2)c(O)c1/C=C1\C=Nc2ccccc21 (stereo unspecified)	MrgX1 ag 34
Brc1ccc(-[n+]2c(-c3ccccc3)cc(-c3ccccc3)cc2-c2ccccc2)cc1	RGS4 pot -8.6
O=C1C(=O)c2cccc3cccc1c23	MrgX1 ag 27
CCOP(=O)(OCC)c1cccc(O)c1	MrgX1 antagonist -4.6
CCOP(=S)(OCC)c1ccc(N(C)C)cc1	MrgX1 allo act 10
CCOC(=O)C1(CCc2ccccc2)CCN(Cc2cccc3c2OCO3)CC1	RGS4 pot -7.5
C[N+]1(C)[C@@H]2CC[C@H]1CC(OC(=O)C(CO)c1ccccc1)C2 (stereo partly specified)	none
CC1CCC(C(C)C)C(OC(=O)Cn2c(COc3ccccc3)[n+](C)c3ccccc32)C1 (stereo unspecified)	MrgX1 antagonist -14, RGS4 pot -8
COc1ccc2c(c1O)C13CCN(C)C(C2)C1CCC(=O)C3 (stereo unspecified)	none
CCOP(=O)(OCC)c1cccc(OP(=O)(c2cccc([N+](=O)[O-])c2)c2cccc([N+](=O)[O-])c2)c1	none
Clc1ccc(C(OCCN2CCCCC2)c2ccccc2)cc1 (stereo unspecified)	none (no result: RGS4 inh, RGS4 pot)
COc1ccc(C(=O)C2CN(C)CC2c2ccc(Cl)cc2)cc1 (stereo unspecified)	RGS4 pot -7.2
CC[N+]12CCC(CC1)C(C(O)(c1ccccc1)c1ccccc1)C2 (stereo unspecified)	RGS4 pot -8
CN(C)c1ccc(P(=S)(N(C)C)N(C)C)cc1	none
CCOc1ccc(-c2cc(C)[n+](CCO)c(-c3ccc(OCC)cc3)c2)cc1	none
O=[N+]([O-])c1ccc(N2CCCNCC2)c2ncccc12	RGS4 pot -8.1
O=C(c1ccccc1)C(CN1CCCC1)c1ccccc1 (stereo unspecified)	RGS4 pot -8.4
Nc1ccc(CCN2CCN(c3cccc(C(F)(F)F)c3)CC2)cc1	none
O=C1C(=O)c2ccccc2-c2ccccc21	none
COC(=O)C1=C(N)Oc2c(c(=O)oc3ccccc23)[C@]12C(=O)N(C)c1ccccc12	MrgX1 allo act 8.6
CN1OC[C@@H]2COc3ccc4ccccc4c3[C@@H]21	none
O=C(O)Cn1cc(/C=C2\C(=O)NC(=O)N(Cc3ccco3)C2=O)c2ccccc21	none
C[N+]12CCC(CC1)C(C(O)(c1ccccc1)c1cccs1)C2 (stereo unspecified)	RGS4 pot -7.7
Cc1cc(NC(=O)CCl)no1	none
CN1C(=O)/C(=C/c2ccc(N3CCCCCC3)o2)C(=O)NC1=S	MrgX1 ag 32
O=C(COc1ccc(Cl)cc1)N(c1ccccc1Cl)C1CN2CCC1CC2 (stereo unspecified)	none

Bioassay records as filed in PubChem.
